# Assay results reported in ChEMBL document CHEMBL4393700, “Novel resveratrol-based flavonol derivatives: Synthesis and anti-inflammatory activity in vitro and in vivo” (Eur J Med Chem, 2019).
# The source made the active and inactive calls. No cut-off for these calls is given here.
# Legend:
# [1] = system: RAW264.7; experiment: Antiinflammatory activity in mouse RAW264.7 cells assessed as inhibition of LPS-induced NO production at 10 uM pretreated for 1 hr followed by LPS stimulation and measured after 24 hrs by Griess reagent based assay; type: functional, cell-based
# In short: (§1)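 RAW264.7 in DMEM/10% FBS with penicillin-streptomycin, 37 °C, 5% CO2; seeded 6×10^4 cells/well, grown 24 h, pretreated 1 h with test agent (10 µM screen; 10, 5, 2.5, 1.25, 0.625 µM for concentration series), then LPS 0.5 µg/mL for 24 h. Supernatant nitrite measured with Griess reagent.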
# [2] = system: RAW264.7; experiment: Antiinflammatory activity in mouse RAW264.7 cells assessed as reduction in LPS-induced NO production pretreated for 1 hr followed by LPS stimulation and measured after 24 hrs by Griess reagent based assay; type: functional, cell-based; in short: as §1
# [3] = system: RAW264.7; experiment: Antiinflammatory activity in mouse RAW264.7 cells assessed as reduction in LPS-induced IL-6 production pretreated for 1 hr followed by LPS stimulation and measured after 24 hrs by ELISA; type: functional, cell-based
# In short: (§2)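 RAW264.7 seeded 6×10^4 cells/well, cultured 24 h; 1 h pretreatment at 10, 5, 2.5, 1.25 or 0.625 µM, then LPS 0.5 µg/mL for 24 h. IL-6 and TNF-α in conditioned medium quantified by ELISA.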
# [4] = system: RAW264.7; experiment: Antiinflammatory activity in mouse RAW264.7 cells assessed as reduction in LPS-induced TNF alpha production pretreated for 1 hr followed by LPS stimulation and measured after 24 hrs by ELISA; type: functional, cell-based; in short: as §2
# [5] = system: RAW264.7; experiment: Cytotoxicity against LPS-stimulated mouse RAW264.7 cells at 20 uM pretreated for 1 hr followed by LPS stimulation and measured after 24 hrs by MTT assay; details: raw264.7, 24 h
Structure (SMILES),inhibition [1],Activity [5],other results
COc1ccc(/C=C/c2cc(OC)cc(OC)c2-c2oc3ccc(Cl)cc3c(=O)c2O)cc1,Active,–,Activity [2]: Dose-dependent effect; IC50 [2]: 4.83 µM; Activity [3]: Dose-dependent effect; IC50 [3]: 5.06 µM; Activity [4]: Dose-dependent effect; IC50 [4]: 7.34 µM
CCOc1ccc(/C=C/c2cc(OC)cc(OC)c2-c2oc3ccc(OC)cc3c(=O)c2O)cc1,–,Non-Toxic,–
CCOc1ccc(/C=C/c2cc(OC)cc(OC)c2-c2oc3ccccc3c(=O)c2O)cc1,Active,–,–
Cc1ccc(-c2cc(C(F)(F)F)nn2-c2ccc(S(N)(=O)=O)cc2)cc1,Active,–,–
COc1cc(/C=C/c2ccc(OCc3ccccc3)cc2)c(-c2cc(=O)c3cc(OC)ccc3o2)c(OC)c1,–,Non-Toxic,–
COc1ccc(/C=C/c2cc(OC)cc(OC)c2-c2oc3cc(C)ccc3c(=O)c2O)cc1,–,Non-Toxic,–
COc1ccc(/C=C/c2cc(OC)cc(OC)c2-c2cc(=O)c3cc(OC)c(OC)cc3o2)cc1,–,Non-Toxic,–
COc1ccc(/C=C/c2cc(OC)cc(OC)c2-c2cc(=O)c3cc(F)ccc3o2)cc1,Active,–,–
